The subject of test [1] is A549. The test is described as follows: Induction of necrosis in human A549 cells at 64 uM after 48 hrs by LDH assay. The test is classed as functional, cell-based. The essentials: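 A549 cells cultured in RPMI 1640 with 10% bovine calf serum were exposed to compound at 64 µM for 48 h. LDH released into the culture medium was measured by absorbance at 340 nm on a UV–vis spectrometer and compared with untreated control cells.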

For test [2], the system named is A549. Nature of the test: Growth inhibition of human A549 cells after 48 hrs by MTT assay. The test is classed as functional, cell-based. Conditions: A549, 48 h. The essentials: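 A549 cells kept in RPMI 1640 with 10% (v/v) bovine calf serum and 80 U/ml gentamicin at 37 °C, 5% CO2, and seeded in 96-well plates at 6250/cm². They were exposed to compound at 8, 16, 32 and 64 µM for 12, 24 or 48 h. Viability was read by MTT absorbance at 570 nm and expressed as percent of untreated control (n = 3).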
For orientation: Tetrazolium dyes change colour on reduction, which living cells bring about.

Test [3] has as its system A549. Nature of the test: Induction of autophagy in human A549 cells assessed as volume of cellular acidic compartment at 32 uM by acridine orange staining. The test is classed as functional, cell-based. The essentials: (§1)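 A549 cells in RPMI 1640 with 10% bovine calf serum were treated with compound at 16 or 32 µM for 24 or 48 h. They were then stained with acridine orange for 1 min at room temperature and imaged by fluorescence microscopy. Nuclear DNA fragmentation, chromatin condensation and the volume of the acidic compartment were scored by eye (n = 4).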

Test [4] relates to A549. Nature of the test: Induction of apoptosis in human A549 cells assessed as DNA fragmentation at 32 uM after 48 hrs by acridine orange staining. The test is classed as functional, cell-based. The essentials: as §1
Test [5] concerns A549. The test is described as follows: Viability of human A549 cells at 32 uM after 24 hrs by MTT assay relative to control. To be noted: A549, 24 h.
For test [6], the system named is A549. The test is described as follows: Induction of apoptosis in human A549 cells assessed as DNA fragmentation at 16 uM after 48 hrs by acridine orange staining. The test is classed as functional, cell-based. The essentials: as §1
Test [7] has as its system A549. Nature of the test: Viability of human A549 cells at 64 uM after 48 hrs by MTT assay relative to control. To be noted: A549, 48 h.
Test [8] relates to A549. Nature of the test: Viability of human A549 cells at 32 uM after 12 hrs by MTT assay relative to control. To be noted: A549, 12 h.
The subject of test [9] is A549. Nature of the test: Induction of apoptosis in human A549 cells assessed as DNA fragmentation at 16 uM after 24 hrs by acridine orange staining. It is filed as functional, cell-based. The essentials:
as §1

For test [10], the system named is A549. The test is described as follows: Induction of apoptosis in human A549 cells assessed as DNA fragmentation at 32 uM after 24 hrs by acridine orange staining. It is filed as functional, cell-based. The method in brief:
as §1

Test [11] deals with A549. Nature of the test: Viability of human A549 cells at 32 uM after 48 hrs by MTT assay relative to control. Conditions: A549, 48 h.

Each structure is given as a SMILES string. Active and inactive are the calls of the source. The rule behind the calls is not given here.

By IC50 is commonly meant the concentration that inhibits the measured activity by half. High values mean a need for much substance, low ones inhibition by little substance. With `O=C1c2cc(-c3ccc(Cl)cc3)nn2CCN1Cc1ccc(Cl)nc1`, the outcome in [1] was inactive. Further, the concentration for half-maximal inhibition (IC50) in test [2] was 39.5 µM.
Turning to `CC(C)(C)c1ccc(CN2CCn3nc(-c4ccccc4)cc3C2=O)cc1`, the half-inhibitory concentration (IC50) in [2] is above 64 µM.
Same read-out and setting: the same measure for `CC(C)(C)c1ccc(CN2CCn3nc(-c4ccc(Cl)cc4)cc3C2=O)cc1`: above 64 µM; for `COc1ccc(-c2cc3n(n2)CCN(CCc2ccc(OC)c(OC)c2)C3=O)cc1`: above 64 µM.
Broadly, the viability is a per cent measure of how many cells are alive, often set against a control. With `O=C1c2cc(-c3ccc(Cl)cc3)nn2CCN1Cc1ccccc1`, the outcome in [3] was Active. In addition, the outcome in test [4], in test [6], in test [1], in [9] and in test [10] was inactive. Besides, the viability at 32 µM in test [5] came out at 73.6%; in test [8], 78.7%; in [11] it was 39.2%. The same compound returned a viability at 64 µM in test [7] of 26.5%. Also, the IC50 in test [2] turned out to be 22.3 µM.
For `COc1ccc(CCN2CCn3nc(-c4ccccc4)cc3C2=O)cc1OC`, the result in test [1] was inactive. The same compound returned an IC50 in [2] of 31.5 µM.
Compound `COc1ccc(-c2cc3n(n2)CCN(Cc2ccc(Cl)nc2)C3=O)cc1` showed an IC50 in [2] above 64 µM.
The same measure, in the same setting: next, `CC(C)N1CCn2nc(-c3ccccc3)cc2C1=O`: above 64 µM.
Consider `CC(C)N1CCn2nc(-c3ccc(Cl)cc3)cc2C1=O`, for which the viability at 32 µM in [5] worked out at 75.7%; in [8], 81.4%; in test [11], 50%. The compound also displayed a viability at 64 µM in test [7] of 34.6%. Also, the result in [1] was inactive. In addition, in test [2], 31 µM corresponded to half-maximal inhibition (IC50).
`CCCCN1CCn2nc(-c3ccccc3)cc2C1=O` yielded an IC50 in [2] above 64 µM.
In turn, `O=C1c2cc(-c3ccccc3)nn2CCN1Cc1ccccc1` registered an IC50 in test [2] above 64 µM.
Turning to `COc1ccc(-c2cc3n(n2)CCN(Cc2ccc(C(C)(C)C)cc2)C3=O)cc1`, in test [1], the outcome was inactive. The IC50 in test [2] worked out at 50.2 µM.
On the same counts, the results for `CCCCN1CCn2nc(-c3ccc(Cl)cc3)cc2C1=O` are “inactive” and 29.8 µM.
In turn, `COc1ccc(-c2cc3n(n2)CCN(C(C)C)C3=O)cc1` gave an IC50 in test [2] above 64 µM.
For `COc1ccc(CCN2CCn3nc(-c4ccc(Cl)cc4)cc3C2=O)cc1OC`, in test [2], the IC50 is above 64 µM.
On the same count and under the same terms, the same measure for `O=C1c2cc(-c3ccccc3)nn2CCN1Cc1ccc(Cl)nc1`: above 64 µM; for `COc1ccc(-c2cc3n(n2)CCN(Cc2ccccc2)C3=O)cc1`: above 64 µM; for `CCCCN1CCn2nc(-c3ccc(OC)cc3)cc2C1=O`: 62.5 µM.
